# Laboratory results from ChEMBL document CHEMBL1152990, “The mechanism of action of beta-D-2'-deoxy-2'-fluoro-2'-C-methylcytidine involves a second metabolic pathway leading to beta-D-2'-deoxy-2'-fluoro-2'-C-methyluridine 5'-triphosphate, a potent inhibitor of the hepatitis C virus RNA-dependent RNA polymerase” (Antimicrob Agents Chemother, 2008).
# Legend:
# [1] = Inhibition of wild type HCV NS5B polymerase assessed as incorporation of [alpha32P]UTP into newly synthesized RNA by liquid scintillation counting; design: species or system Hepacivirus hominis
# How it was run: (§1)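 De novo RNA synthesis by NS5B lacking 21 C-terminal residues, in 50 mM HEPES pH 7.5 with 5 mM MgCl2 and 2 mM DTT at 27°C. Template was unprimed minus-IRES RNA, 2.8 μg each of enzyme and template. CTP 10 μM, ATP and GTP 100 μM; 32P-UTP and inhibitor were varied. Aliquots were quenched with EDTA/NaCl/citrate.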
# [2] = target: RNA-directed RNA polymerase (Hepacivirus hominis, UniProt O39930, S282T); experiment: Inhibition of HCV NS5B polymerase S282T mutant assessed as incorporation of [alpha32P]UTP into newly synthesized RNA by liquid scintillation counting
# How it was run: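 S282T NS5B (C-terminal Δ21, E. coli-expressed) de novo RNA synthesis on an unprimed minus-IRES template at 27°C in 50 mM HEPES pH 7.5 with 5 mM MgCl2 and 2 mM DTT. CTP, ATP and GTP were fixed at 10, 100 and 100 μM, and 32P-UTP and inhibitor were varied. Timed aliquots were quenched with EDTA/NaCl/citrate stop solution. Steady-state competitive inhibition gave the Ki.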
# Hepatitis C virus [3] = experiment: Antiviral activity against HCV harboring NS5B polymerase S282T mutation infected in human HuH7 cells assessed as inhibition of viral RNA replication after 4 days by replicon assay in absence of DCTD inhibitor zedularine; type: functional, Hepacivirus hominis; conditions: Huh-7, 96 h
# How it was run: (§2)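 Huh-7 clone A subgenomic replicon cells carrying NS5B S282T (selected by serial passage with 2′-C-methyladenosine) were seeded at 1,500 cells/well without G418. Threefold compound dilutions were added alone or with 100 μM zebularine, followed by 4 days at 37°C, 5% CO2. Replicon RNA was quantified by single-step multiplex RT-PCR, and activity was taken as ΔCT versus the no-drug control to give EC90.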
# Hepatitis C virus [4] = experiment: Antiviral activity against wild type HCV infected in human HuH7 cells assessed as inhibition of viral RNA replication after 4 days by replicon assay in absence of DCTD inhibitor zedularine; type: functional, Hepacivirus hominis; conditions: Huh-7, 96 h
# How it was run: (§3)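 Clone A Huh-7 replicon cells at 1,500 cells/well, without G418. Threefold serial compound dilutions were given with or without 100 μM zebularine, for 4 days at 37°C in 5% CO2. Replicon RNA was quantified by single-step multiplex RT-PCR, and activity was taken as ΔCT relative to the no-drug control.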
# [5] = Drug metabolism in HCV subgenomic replicon RNA-containing human HuH7 cells assessed as PSI-6130 nucleotide monophosphate level per 10 '6 cells at 5 uM after 48 hrs by HPLC analysis in presence of 50 uM DCTD inhibitor zedularine; type: ADME, cell-based; conditions: huh-7, 48 h
# How it was run: (§4)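 Clone A Huh-7 replicon cells were grown overnight in DMEM with 10% FBS. They were then exposed to 5 μM [3H]PSI-6130 with 0, 50 or 100 μM zebularine for 48 h at 37°C. Cells were washed, trypsinized, counted and extracted in cold 60% methanol. Nucleotides were separated by SAX HPLC (0–100% buffer B over 90 min) with radiometric flow detection.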
# [6] = Drug metabolism in HCV subgenomic replicon RNA-containing human HuH7 cells assessed as RO2433 nucleotide triphosphate level per 10 '6 cells at 5 uM after 48 hrs by HPLC analysis in presence of 100 uM DCTD inhibitor zedularine; type: ADME, cell-based; conditions: huh-7, 48 h; how it was run: as §4
# [7] = Drug metabolism in HCV subgenomic replicon RNA-containing human HuH7 cells assessed as RO2433 nucleotide monophosphate level per 10 '6 cells at 5 uM after 48 hrs by HPLC analysis in presence of 100 uM DCTD inhibitor zedularine; type: ADME, cell-based; conditions: huh-7, 48 h; how it was run: as §4
# [8] = Cytotoxicity against HCV subgenomic replicon RNA-containing human HuH7 cells at > 400 uM; type: cell-based; conditions: huh-7
# Hepatitis C virus [9] = experiment: Antiviral activity against wild type HCV infected in human HuH7 cells assessed as inhibition of viral RNA replication after 4 days by replicon assay; type: functional, Hepacivirus hominis; conditions: Huh-7, 96 h
# How it was run: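 Wild-type HCV subgenomic replicon Huh-7 cells (clone A) were plated at 1,500 cells/well in G418-free medium with threefold serial compound dilutions and incubated for 4 days at 37°C, 5% CO2. Replicon RNA was extracted and measured by single-step multiplex RT-PCR. Activity was calculated as the CT shift from the no-drug control, with EC90 derived.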
# [10] = Drug metabolism in HCV subgenomic replicon RNA-containing human HuH7 cells assessed as PSI-6130 nucleotide monophosphate level per 10 '6 cells at 5 uM after 48 hrs by HPLC analysis in absence of DCTD inhibitor zedularine; type: ADME, cell-based; conditions: huh-7, 48 h; how it was run: as §4
# [11] = Drug metabolism in HCV subgenomic replicon RNA-containing human HuH7 cells assessed as PSI-6130 nucleotide monophosphate level per 10 '6 cells at 5 uM after 48 hrs by HPLC analysis in presence of 100 uM DCTD inhibitor zedularine; type: ADME, cell-based; conditions: huh-7, 48 h; how it was run: as §4
# [12] = Drug metabolism in HCV subgenomic replicon RNA-containing human HuH7 cells assessed as RO2433 nucleotide diphosphate level per 10 '6 cells at 5 uM after 48 hrs by HPLC analysis in presence of 50 uM DCTD inhibitor zedularine; type: ADME, cell-based; conditions: huh-7, 48 h; how it was run: as §4
# [13] = Drug metabolism in HCV subgenomic replicon RNA-containing human HuH7 cells assessed as PSI-6130 nucleotide triphosphate level per 10 '6 cells at 5 uM after 48 hrs by HPLC analysis in absence of DCTD inhibitor zedularine; type: ADME, cell-based; conditions: huh-7, 48 h; how it was run: as §4
# [14] = Drug metabolism in HCV subgenomic replicon RNA-containing human HuH7 cells assessed as PSI-6130 nucleotide diphosphate level per 10 '6 cells at 5 uM after 48 hrs by HPLC analysis in presence of 50 uM DCTD inhibitor zedularine; type: ADME, cell-based; conditions: huh-7, 48 h; how it was run: as §4
# [15] = Drug metabolism in HCV subgenomic replicon RNA-containing human HuH7 cells assessed as RO2433 nucleotide diphosphate level per 10 '6 cells at 5 uM after 48 hrs by HPLC analysis in absence of DCTD inhibitor zedularine; type: ADME, cell-based; conditions: huh-7, 48 h; how it was run: as §4
# [16] = Drug metabolism in HCV subgenomic replicon RNA-containing human HuH7 cells assessed as RO2433 nucleotide triphosphate level per 10 '6 cells at 5 uM after 48 hrs by HPLC analysis in presence of 50 uM DCTD inhibitor zedularine; type: ADME, cell-based; conditions: huh-7, 48 h; how it was run: as §4
# [17] = Drug metabolism in HCV subgenomic replicon RNA-containing human HuH7 cells assessed as PSI-6130 nucleotide diphosphate level per 10 '6 cells at 5 uM after 48 hrs by HPLC analysis in absence of DCTD inhibitor zedularine; type: ADME, cell-based; conditions: huh-7, 48 h; how it was run: as §4
# [18] = Drug metabolism in HCV subgenomic replicon RNA-containing human HuH7 cells assessed as RO2433 nucleotide triphosphate level per 10 '6 cells at 5 uM after 48 hrs by HPLC analysis in absence of DCTD inhibitor zedularine; type: ADME, cell-based; conditions: huh-7, 48 h; how it was run: as §4
# [19] = Drug metabolism in HCV subgenomic replicon RNA-containing human HuH7 cells assessed as PSI-6130 nucleotide triphosphate level per 10 '6 cells at 5 uM after 48 hrs by HPLC analysis in presence of 100 uM DCTD inhibitor zedularine; type: ADME, cell-based; conditions: huh-7, 48 h; how it was run: as §4
# [20] = Drug metabolism in HCV subgenomic replicon RNA-containing human HuH7 cells assessed as RO2433 nucleotide monophosphate level per 10 '6 cells at 5 uM after 48 hrs by HPLC analysis in absence of DCTD inhibitor zedularine; type: ADME, cell-based; conditions: huh-7, 48 h; how it was run: as §4
# [21] = Drug metabolism in HCV subgenomic replicon RNA-containing human HuH7 cells assessed as PSI-6130 nucleotide diphosphate level per 10 '6 cells at 5 uM after 48 hrs by HPLC analysis in presence of 100 uM DCTD inhibitor zedularine; type: ADME, cell-based; conditions: huh-7, 48 h; how it was run: as §4
# [22] = Drug metabolism in HCV subgenomic replicon RNA-containing human HuH7 cells assessed as PSI-6130 nucleotide triphosphate level per 10 '6 cells at 5 uM after 48 hrs by HPLC analysis in presence of 50 uM DCTD inhibitor zedularine; type: ADME, cell-based; conditions: huh-7, 48 h; how it was run: as §4
# [23] = Drug metabolism in HCV subgenomic replicon RNA-containing human HuH7 cells assessed as RO2433 nucleotide diphosphate level at 5 uM after 48 hrs by HPLC analysis in presence of 100 uM DCTD inhibitor zedularine; type: ADME, cell-based; conditions: huh-7, 48 h; how it was run: as §4
# [24] = Drug metabolism in HCV subgenomic replicon RNA-containing human HuH7 cells assessed as RO2433 nucleotide monophosphate level per 10 '6 cells at 5 uM after 48 hrs by HPLC analysis in presence of 50 uM DCTD inhibitor zedularine; type: ADME, cell-based; conditions: huh-7, 48 h; how it was run: as §4
# Hepatocyte [25] = experiment: Metabolic stability in human hepatocytes assessed as PSI-6130 triphosphate half life at 2 uM
# Hepatitis C virus [26] = experiment: Antiviral activity against HCV harboring NS5B polymerase S282T mutation infected in human HuH7 cells assessed as inhibition of viral RNA replication after 4 days by replicon assay in presence of 100 uM DCTD inhibitor zedularine; type: functional, Hepacivirus hominis; conditions: Huh-7, 96 h; how it was run: as §2
# Hepatitis C virus [27] = experiment: Antiviral activity against wild type HCV infected in human HuH7 cells assessed as inhibition of viral RNA replication after 4 days by replicon assay in presence of 100 uM DCTD inhibitor zedularine; type: functional, Hepacivirus hominis; conditions: Huh-7, 96 h; how it was run: as §3
# Hepatitis C virus [28] = experiment: Ratio of EC90 for wild type HCV in viral replicon RNA-containing human HuH7 cells in absence of zedularine to EC90 wild type HCV in viral replicon RNA-containing human HuH7 cells in presence of zedularine; type: functional, Hepacivirus hominis, Huh-7; how it was run: as §3
# Hepatocyte [29] = experiment: Metabolic stability in human hepatocytes assessed as RO2433 triphosphate half life at 2 uM
# [30] = Activity of wild type HCV NS5B polymerase; design: species or system Hepacivirus hominis; how it was run: as §1
# Hepatocyte [31] = experiment: Metabolic stability in human hepatocytes assessed as RO2433 triphosphate half life at 2 uM; type: ADME, cell-based, Liver
# RNA-directed RNA polymerase, sequence (O39930 entry or part of it S282T): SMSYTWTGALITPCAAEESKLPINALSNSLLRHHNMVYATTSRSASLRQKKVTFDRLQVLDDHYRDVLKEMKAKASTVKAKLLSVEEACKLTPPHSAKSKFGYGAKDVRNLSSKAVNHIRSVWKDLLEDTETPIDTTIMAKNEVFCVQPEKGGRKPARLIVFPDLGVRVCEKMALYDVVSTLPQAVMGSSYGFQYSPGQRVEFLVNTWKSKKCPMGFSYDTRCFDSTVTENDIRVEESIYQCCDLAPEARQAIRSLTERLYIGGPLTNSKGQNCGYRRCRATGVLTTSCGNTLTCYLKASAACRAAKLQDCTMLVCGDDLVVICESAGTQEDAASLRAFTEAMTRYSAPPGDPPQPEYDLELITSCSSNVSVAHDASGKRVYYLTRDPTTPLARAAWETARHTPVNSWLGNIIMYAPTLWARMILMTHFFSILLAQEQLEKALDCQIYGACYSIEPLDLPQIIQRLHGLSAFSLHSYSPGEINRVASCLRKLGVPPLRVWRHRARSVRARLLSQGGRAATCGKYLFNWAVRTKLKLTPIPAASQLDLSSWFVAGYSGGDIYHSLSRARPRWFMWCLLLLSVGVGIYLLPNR
compound,measurement,setting,value
C[C@@]1(F)[C@H](O)[C@@H](COP(=O)(O)OP(=O)(O)OP(=O)(O)O)O[C@H]1n1ccc(N)nc1=O [PSI-6130-TP],Ki,[1],0.059 µM
same,Ki,[2],0.31 µM
COC(=O)[C@H](C)NP(=O)(OC[C@H]1O[C@@H](n2ccc(=O)[nH]c2=O)[C@](C)(F)[C@@H]1O)Oc1ccccc1 (stereo partly specified),EC90,Hepatitis C virus [3],34.7 µM
same,EC90,Hepatitis C virus [4],1.6 µM
O=c1ncccn1[C@@H]1O[C@H](CO)[C@@H](O)[C@H]1O [ZEBULARINE],Activity,[5],1.04 pmol
same,Activity,[6],3.53 pmol
same,Activity,[7],0.22 pmol
same,Activity,[8],50%
same,EC90,Hepatitis C virus [9],> 400 µM
same,Activity,[10],0.65 pmol
same,Activity,[11],1.26 pmol
same,Activity,[12],1.33 pmol
same,Activity,[13],11.53 pmol
same,Activity,[14],5.48 pmol
same,Activity,[15],4.79 pmol
same,Activity,[16],5.62 pmol
same,Activity,[17],3.3 pmol
same,Activity,[18],11.51 pmol
same,Activity,[19],31.74 pmol
same,Activity,[20],0.79 pmol
same,Activity,[21],6.61 pmol
same,Activity,[22],28.62 pmol
same,Activity,[23],0.88 pmol
same,Activity,[24],0.27 pmol
C[C@@]1(F)[C@H](O)[C@@H](CO)O[C@H]1n1ccc(N)nc1=O,t1/2,Hepatocyte [25],4.7 h
same,EC90,Hepatitis C virus [26],8.9 µM
same,EC90,Hepatitis C virus [3],23.8 µM
same,EC90,Hepatitis C virus [27],2.1 µM
same,EC90,Hepatitis C virus [4],4.9 µM
same,Ratio,Hepatitis C virus [28],2.3
C[C@@]1(F)[C@H](O)[C@@H](COP(=O)(O)OP(=O)(O)OP(=O)(O)O)O[C@H]1n1ccc(=O)[nH]c1=O [GS-461203],t1/2,Hepatocyte [29],38 h
same,Ki,[1],0.42 µM
same,Km,[30],0.068 µM
same,Ki,[2],22 µM
C[C@@]1(F)[C@H](O)[C@@H](CO)O[C@H]1n1ccc(=O)[nH]c1=O,Activity,Hepatocyte [31],Not Active
same,EC90,Hepatitis C virus [4],> 100 µM
